Tests used:
Format in all cases: cell-based, human
A549 cells [1] = assay: Loss of mitochondrial membrane potential; conditions: A549, 48 h
Procedure, shortened: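 A549 cells (1 × 10^5/mL/well, six-well plates) were treated for 48 h with 1.5, 3.0 or 5.0 μM test compound; paclitaxel served as positive control. After an ice-cold PBS wash, cells took up rhodamine-123 (final 0.2 mM) for 20–30 min in the dark in the incubator. Cells were washed again and fluorescence was assessed qualitatively by microscopy.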

A549 cells [2] = assay: Reactive oxygen species; conditions: 18f at 5, 3 and 1.5 μM, 48 h
Procedure, shortened: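 A549 cells (1 × 10^5, six-well) were grown 24 h, then exposed to test compound at 1.5, 3 and 5 μM for 48 h. 0.05% H2O2 positive control was added 1 h before the end. Cells were PBS-washed and loaded with DCFH-DA (10 mM as printed) for 30 min in the dark, rewashed, and viewed by inverted fluorescence microscopy.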

A549 cells [3] = assay: Apoptosis assay through DAPI staining; conditions: 18f at 5, 3 and 1.5 μM, 48 h, paclitaxel positive control

CC(=O)O[C@H]1C(=O)[C@@]2(C)[C@H]([C@H](OC(=O)c3ccccc3)[C@]3(O)C[C@H](OC(=O)[C@H](O)[C@@H](NC(=O)c4ccccc4)c4ccccc4)C(C)=C1C3(C)C)[C@]1(OC(C)=O)CO[C@@H]1C[C@@H]2O [paclitaxel]
loss of mitochondrial membrane potential (rhodamine-123 fluorescence) (A549 cells [1]; 18f at 3.0 μM): quite similar | loss of mitochondrial membrane potential (rhodamine-123 fluorescence) (A549 cells [1]; 18f at 5 μM, paclitaxel at its IC50 doses): maximum loss in the mitochondrial membrane potential | intracellular ROS (DCFDA fluorescence, qualitative) (A549 cells [2]): higher in the treated groups | nuclear morphological changes (DAPI staining) (A549 cells [3]): chromatin condensation, nuclear blebbing, and formation of apoptotic bodies
